From ChEMBL document CHEMBL4513216, “Probing the Open Global Health Chemical Diversity Library for Multistage-Active Starting Points for Next-Generation Antimalarials” (ACS Infect Dis, 2020)

Assay: Toxicity liver stage against HepG2, at 10uM
Type: cell-based
Set-up: test concentration 10 uM, cell line HepG2-A16-CD81EGFP
Conditions: human, HepG2-A16-CD81EGFP cells; read-out: INHIBITION
Method in brief: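 Uninfected HepG2-A16-CD81EGFP cells, 3 × 10^3 per well, 1536-well, plated on prespotted compound at 10 μM final, parasite-free screening media added to match infected plates; puromycin 10 μM positive, DMSO 0.5% negative; run in parallel with 48 h PbLuc assay at 37 °C, 5% CO2; viability by CellTiter-Glo luminescence, normalized to controls.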

Row | Structure (SMILES) | cytotoxicity at 10 µM [%]
1 | O=S1(=O)C[C@@H]2[C@H](C1)N(S(=O)(=O)N1CCCC1)CCN2Cc1ccccc1 | -2.59
2 | Cc1nc(-c2ccsc2)ccc1C(=O)NCCCN1CCOCC1 | -13.9
3 | CC(=O)N1CCCCC1c1nc(N)ncc1-c1ccccc1 (configuration not stated) | -0.233
4 | O=C(NCC1CCS(=O)(=O)C1)N(Cc1ccncc1)C1CC1 (configuration not stated) | -138
5 | Cc1ncsc1CN(Cc1ccccc1)Cc1ccncc1 | -4.45
6 | O=C(NCC1(O)CCSCC1)c1nccc2ccccc12 | 4.59
7 | Cc1cc(S(=O)(=O)N2CCC(N3CCC(O)C3)CC2)c(Cl)cc1Cl (configuration not stated) | 0.944
8 | COCCn1c(=O)n(Cc2ccc(Cl)s2)c2cc(C(=O)O)ccc21 | -5.54
9 | O=C(CS(=O)(=O)Cc1nnnn1C1CC1)NCCc1ccccc1 | 2.92
10 | CNC(=O)[C@H]1C[C@H]2OCC[C@H]2N(CCOc2ccc(Cl)cc2)C1 | -104
11 | CN(CCCOc1ccccc1)C(=O)CN1CCc2cncnc2C1 | -2.06
12 | COc1ccc(CN(C)Cc2ccnc(C3CCCO3)n2)cc1 (configuration not stated) | 7.67
13 | Cn1cc(C(O)CNC(=O)c2ccc(F)cc2Cl)cn1 (configuration not stated) | 0.055
14 | O=C(CNc1ccc(OCC2CCOCC2)cc1)NCc1ccco1 | 3.43
15 | CC1CCC(O)(CSc2nnnn2C)CC1 (configuration not stated) | -8.03
16 | N#Cc1ccc(C(=O)N2CCC(c3ncc[nH]3)CC2)cn1 | -3.27
17 | CCN(C1CCS(=O)(=O)C1)S(=O)(=O)c1cccc2cc(C)cnc12 (configuration not stated) | -11
18 | CC(NCc1cn(CCC(N)=O)c2ccccc12)c1nncn1C (configuration not stated) | 0.78
19 | O=C(COc1cccc(F)c1)N1C[C@H](CO)C[C@H](CN2CCCC2)C1 | 1.76
20 | Cc1ccc(CCC(=O)N2CCn3c(nnc3C(C)C)C2)cc1Cl | -5.45
21 | COc1cc2c(cc1CN1CCc3sccc3C1C)OCO2 (configuration not stated) | 7.01
22 | OCc1csc(N2CCCN(Cc3ccc(F)cc3)CC2)n1 | -2.58
23 | Cc1cccc(N2CCc3ncc(CNS(C)(=O)=O)n3CC2)n1 | 8.39

Row | Structure (SMILES) | cytotoxicity at 10 µM [%]
24 | O=C(O)c1ccc(CCNC(=O)C2(c3ccccc3)CC2)cc1 | 8.29
25 | COCCCNC(=O)N1CCN(C(=O)c2nsc3ccc(C)cc23)CC1 | 12.3
26 | COc1cc2c(cc1C(=O)N1CCCCC1c1ccccn1)CCC2 (configuration not stated) | -2.8
27 | CCC(=O)N1CCN(C)C(=O)C(Cc2ccccc2-c2cccs2)C1 (configuration not stated) | 4.89
28 | O=S(=O)(NC1CCCCC12OCCO2)c1cc(Cl)cc(Cl)c1 (configuration not stated) | 11.5
29 | CC(c1nc(C2CC2)no1)N(C)Cc1ccc2c(c1)OCCO2 (configuration not stated) | 0.611
30 | Cc1ncsc1CN1C[C@@H]2COC[C@]2(C(=O)NCc2cccnc2)C1 | -106
31 | O=C(Cc1cccs1)NCC1(O)CCc2ccccc2C1 (configuration not stated) | -10.1
32 | O=C(O)C1(Cc2cccc(Cl)c2)CCCN(c2ncnc3[nH]ccc23)C1 (configuration not stated) | 3.63
33 | Cc1nc(C2CCCCC2)sc1C(=O)O | 15
34 | c1ccc(CN2Cc3[nH]nc(COCC4CC4)c3C2)nc1 | -1.83
35 | COC(C)C(=O)N(CC(N)=O)Cc1cccc(Oc2ccccc2)c1 (configuration not stated) | 1.46
36 | OCc1csc(N2CCN(Cc3cccc(F)c3)CC2)n1 | -4.9
37 | Cc1ccc(Cn2nc(C)c3c(C(=O)O)c(Cl)c(C)nc32)cc1 | 5.53
38 | Cc1cccc(N2CCN(CCC(=O)NCc3cnc(C)cn3)CC2)c1 | -1.48
39 | CSCc1nc(CNC(=O)c2cnn(C(C)C)c2)cs1 | 1.98
40 | CC(=O)N1CCCN(C(=O)c2oc(Br)cc2C)CC1 | -13.6
41 | Cc1nc(NC(=O)CCc2c(C)nc3cc(O)nn3c2C)sc1C | -13.5
42 | O=C(NC1CCCC1)N1CCCCC1c1nc(C2CC2)no1 (configuration not stated) | -9.52
43 | Cc1cc(-c2cnc(N3CCSCC3)nc2-c2ccc(C)s2)on1 | -2.5
44 | CCN(CC1CCOC1)C(=O)Nc1ccc(OC)nc1 (configuration not stated) | -4.2
45 | CCOc1ccc2[nH]c(=O)c(CN3CCC(O)CC3)cc2c1 | 1.25
46 | CCN1C(=O)C(C)(C)c2cc(NC(=O)c3ccn(CC)n3)ccc21 | 9.65

Row | Structure (SMILES) | cytotoxicity at 10 µM [%]
47 | COCCN(C)C1COC2(CCN(Cc3cccc(F)c3)CC2)C1 (configuration not stated) | -79.3
48 | CCSc1ccc(C(=O)N2CC[C@](O)(CC)[C@H](O)C2)s1 | -7.17
49 | CC(NC(=O)CCC(=O)c1cccs1)c1nnc2n1CCCCC2 (configuration not stated) | -7.76
50 | COCC1CCCN(c2cncc(OCc3ccccc3)n2)C1 (configuration not stated) | -4.08
51 | N#CC1(NC(=O)c2ccc(-c3nc(C4CC4)n[nH]3)cc2)CCC1 | 0.614
52 | COc1ccc(CC(=O)N2CCC(c3n[nH]c(C4CC4)n3)CC2)cc1 | -14.6
53 | Cc1occc1C(=O)N1CC[C@@H]2[C@@H](CO[C@H]2CNS(C)(=O)=O)C1 | 11.3
54 | COCCC(=O)N1C[C@H](C(C)C)[C@@H](N(C)C)C1 | 5.75
55 | Cc1nc(C(=O)N2CCN(C(=O)C3CCC3)[C@@H]3CS(=O)(=O)C[C@@H]32)cs1 | 12.5
56 | CCS(=O)(=O)c1ncc(CN(C)C)n1Cc1ccccc1 | 1.73
57 | CN(C)c1cccc(C(=O)N2CCn3c(nnc3-c3ccccc3)C2)c1 | -0.375
58 | CCc1ncc2c(n1)CN(CC(O)COc1ccc(C#N)cc1)CC2 (configuration not stated) | -7.65
59 | COc1cc(CC(O)CC#N)c(OC)c2c1OCO2 (configuration not stated) | -6.32
60 | Cn1ccnc1CN1CCCN(C(=O)c2ccc3c(c2)COC3)CC1 | -10.9
61 | O=C(N[C@@H]1CCC[C@@H](N2CCCC2)[C@@H]1O)c1cc2ccccc2[nH]1 | -16.2
62 | Cc1nc(C(=O)NCc2ccccn2)cc(C2CCCN2)n1 (configuration not stated) | 6.83
63 | COc1ccccc1CN1CCc2c(nc(-c3ccccn3)[nH]c2=O)C1 | -19.7
64 | CC(C)(C)c1n[nH]c(C2CN(CCc3ccncc3)CCO2)n1 (configuration not stated) | -12.3
65 | Cc1ccc(CNC(=O)CC2C(=O)NCCN2Cc2ccccc2C)s1 (configuration not stated) | -7.98
66 | COc1ccc(OC)c(C(O)CN2CCN(C3CCCC3)CC2)c1 (configuration not stated) | 6.81
67 | O=C(Cc1ccccc1)NCCNCc1cccc(O)c1 | -0.206
68 | O=C1CSC(C(F)(F)F)c2c(O)nn(C3CCCCC3)c2N1 (configuration not stated) | -45.7
69 | CCc1n[nH]c(C2CN(Cc3nccn3CC)CCO2)n1 (configuration not stated) | -1.85

Row | Structure (SMILES) | cytotoxicity at 10 µM [%]
70 | Cc1cc(N2CCN(C(=O)c3cc(Cl)c[nH]3)CC2)nc(C(C)C)n1 | 3.49
71 | CC(Cn1cccn1)NCc1cccc(C#N)c1 (configuration not stated) | 5.19
72 | COCC1CC2(CCN(Cc3cnn(C)c3)CC2)CN1C(C)C (configuration not stated) | 2.91
73 | Cn1c(=O)oc2ccc(NC(=O)N3CCOCC3)cc21 | -5.09
74 | Nc1nnc(SCc2cc(=O)n3c4c(sc3n2)CCCC4)s1 | 7.83
75 | Cc1cc(CN2CCN(C(=O)NC(C)Cn3ccnc3)CC2)on1 (configuration not stated) | -7.42
76 | c1cncc(N2CCC3(CCCN(c4ccncc4)C3)CC2)c1 | 1.84
77 | CC(C)c1nnc2n1CCN(Cc1ccc3c(c1)OCO3)CC2 | 1.67
78 | OC(CN(Cc1ccccc1)Cc1cccnc1)c1cccs1 (configuration not stated) | 4.01
79 | Cc1nc(Nc2nnc(C)s2)cc(C2CCCN2c2ccncc2)n1 (configuration not stated) | -9.99
80 | COc1ccc(C(C)N2CCC(C(=O)N(C)C)CC2)cc1Cl (configuration not stated) | -52.5
81 | CCS(=O)(=O)NCC1Cn2nnc(-c3ccccc3)c2CO1 (configuration not stated) | -75.4
82 | O=C1CCCN1CCC1CCN(C2CCCNC2)CC1 (configuration not stated) | 2.37
83 | COc1cccc(CC2CN(C3CCN(C(C)=O)CC3)CCO2)c1 (configuration not stated) | -12.4
84 | CCn1c(C(=O)N2CCN(C(=O)COC)CC2)cc2ccccc21 | -6.59
85 | CCOC(=O)N1CC2(CCNCC2)c2cc(Cl)ccc21 | -0.449
86 | c1cc(NCc2ccncc2)nc(C2CCCN2)c1 (configuration not stated) | -2.55
87 | CC(C)N(Cc1ccccn1)Cc1nc2c(cnn2C)c(=O)[nH]1 | -6.42
88 | COCC1COCCC12CCN(C(=O)Cc1ccc(F)cc1)CC2 (configuration not stated) | 1.68
89 | O=C(C1CC1)N1CCOC2(CCNCC2)C1 | -112
90 | CC(C)C[C@H](N)COc1cccc(F)c1Oc1ccc(Cl)cc1 | 84.7
91 | CCc1ccc(C(COC)NC(=O)c2ccc(NC(C)=O)cc2)o1 (configuration not stated) | -3.91
92 | O=C1CC2(CCCC2)CC(=O)N1Cc1nc2ncccn2n1 | 2.49

Row | Structure (SMILES) | cytotoxicity at 10 µM [%]
93 | Cn1cc(CC2CCN(C(=O)NCc3cn4ccsc4n3)C2)cn1 (configuration not stated) | -5.57
94 | CC(=O)N1CCC2(CCCN(C(=O)c3ccccc3)C2)C1 (configuration not stated) | 9.52
95 | CCS(=O)(=O)c1ccc(N2CCC(NC(=O)CCC(C)C)CC2)cc1 | 15.7
96 | CCN(Cc1ccoc1)Cc1nc(COC)no1 | -0.566
97 | O=C(C[C@@H]1COC[C@H]2CN(Cc3cccnc3)C[C@@H]12)N1CCCC1 | -128
98 | O=S1(=O)CCC(n2cc(C3=CCN(CCN4CCCCC4)CC3)cn2)C1 (configuration not stated) | -8.29
99 | CNc1nc(C)c(C(=O)N2CCC(C(O)Cc3ccccc3)CC2)s1 (configuration not stated) | 3.11
100 | Cc1nnc(C2Cc3ccccc3CN2Cc2nc(C3CC3)no2)o1 (configuration not stated) | -13.1
101 | CC(=O)NCCOc1cccc(Br)c1 | -3.06
102 | O=C(Nc1ccc(F)cc1)C1CNCCN1C(=O)CCO (configuration not stated) | 1.93
103 | Cc1ccnc(NC(=O)c2cc(C)oc2C)c1 | -4.57
104 | O=C1CCc2cc(-c3csc(CCN4CCOC4=O)n3)c(F)cc2N1 | 35.2
105 | Cc1cc(CN2CCc3nn(C)c(=O)cc3C2)on1 | -8.17
106 | NCC1CCC(C(NC(=O)c2ccccn2)c2ccccn2)CC1 (configuration not stated) | 2
107 | CS(=O)(=O)N(Cc1ccon1)c1cccc(Br)c1 | 7.57
108 | Cc1nn(C)c(Oc2cccc(F)c2)c1NC(=O)C1CCOCC1 | -3.91
109 | CCSC(C)C(=O)N1CCC(c2nn(C)c(=O)n2-c2ccccc2)CC1 (configuration not stated) | 0.299
110 | O=C(c1ccco1)N1CCCC2(CCN(c3nncs3)C2)C1 (configuration not stated) | -97.4
111 | CCCc1nc2c(c(C)c(C)n2Cc2cccnc2)c(N)c1CC | 15
112 | Cc1nn(CC(C)C)c(N(C)C)c1CNCc1ccnn1C | -22.3
